# Compound activity from PubChem.
# XiGFP reactiv = activators of X-chromosome reactivation in mouse fibroblasts. XiGFP mouse fibroblasts, % GFP-positive cells imaging, 3 d; cells co-treated with 5-aza-dC sensitizer; scaled so ellipticine positive control = 100%. activation, % at 7.58 µM. 0.055% of 360,000 active;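 active = mean normalized replicate activation at least 10% and every replicate at or above 10%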;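 also: 0% = median of on-plate neutral control wells and 100% = ellipticine 6 µM median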
#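 System: XiGFP fibroblasts, SV40-immortalized. Medium: DMEM plus 5-aza-dC sensitizer. Doses: single point. Timing: 3 d treatment, 15 min room-temperature fixation. Control set: ellipticine 6 µM.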
# PAX8 inh HTS = inhibitors of PAX8 transcriptional activity in RMG-I cells | RMG-I TPO-luciferase reporter, SteadyGlo, 24 h | inhibition, % at 12.6 µM | 1.2% of 360,000 active | AID 652154;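 active = mean replicate inhibition at least 60% with every replicate also reaching 60%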;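 also: luciferase light reporting Pax8 driven TPO promoter activity; plate controls were median of neutral control wells for no effect and mitoxantrone controls for full effect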
# PGC1a acetyl inh = modulators of PGC1a acetylation | U2OS PGC1a acetylation, AlphaScreen anti-acetyl-lysine; with virally co-expressed GCN5 acetyltransferase | inhibition, % at 15.6 µM | 0.17% of 350,000 active;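 active = every replicate shows inhibition of at least 40%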;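 also: 0% = neutral control wells and 100% = positive control wells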
# MLL AF4-AF9 inh = MLL-AF4/AF9 protein interaction inhibition | AlphaScreen, biotin-AF4 peptide binding to FLAG-AF9 | inhibition, % at 10 µM | P42568 | AID 651704 | 0.47% of 350,000 active;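 active = every replicate reaching a set inhibition limit, whatever the replicate mean, cut at about 25% in these data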;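 also: 0% = plate neutral control median and 100% = total signal loss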
# Target sequence (P42568 whole entry, looked up): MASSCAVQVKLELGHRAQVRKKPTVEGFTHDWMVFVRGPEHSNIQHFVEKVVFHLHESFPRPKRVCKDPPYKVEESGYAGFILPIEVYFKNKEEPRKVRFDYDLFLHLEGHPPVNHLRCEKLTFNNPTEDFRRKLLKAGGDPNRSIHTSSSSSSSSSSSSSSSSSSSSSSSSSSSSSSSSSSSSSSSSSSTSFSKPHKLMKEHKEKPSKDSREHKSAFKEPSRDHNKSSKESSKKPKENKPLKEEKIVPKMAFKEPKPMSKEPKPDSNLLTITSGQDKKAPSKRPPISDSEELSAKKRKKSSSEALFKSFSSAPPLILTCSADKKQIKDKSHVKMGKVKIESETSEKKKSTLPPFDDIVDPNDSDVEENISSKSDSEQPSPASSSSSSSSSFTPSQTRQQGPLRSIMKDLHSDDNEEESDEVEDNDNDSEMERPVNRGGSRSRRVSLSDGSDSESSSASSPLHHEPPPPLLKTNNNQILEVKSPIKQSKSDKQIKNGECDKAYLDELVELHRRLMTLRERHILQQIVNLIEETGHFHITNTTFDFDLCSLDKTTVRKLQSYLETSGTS
# EWS-Fli inh = EWS/Fli transcriptional activity inhibition | A673 NR0B1-luciferase reporter, viability-normalised | inhibition, % at 12.6 µM | 0.67% of 350,000 active | AID 651661;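 active = mean inhibition of at least 50% after viability correction, with every replicate also passing that limit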;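 also: firefly luciferase signal divided by Alamar Blue viability fluorescence both relative to DMSO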
# GSIS activator = primary screen for activators of insulin secretion dependent on glucose, INS-1E cells, GLuc reporter luminescence. INS-1E GLuc reporter insulin secretion, 2-3 h. activation, % at 16.6 µM. 0.61% of 370,000 active;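 active = lowest replicate activation of at least 40%, so every replicate reaches that level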;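 also: 0% = median of neutral control wells and 100% = median of IBMX positive control wells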
# * marks the source's active call; other numbers are inactive results; ? = inconclusive; · = no result shown. The list is not random: actives were taken first. Their share in the collection is about 2.1%.
SMILES,XiGFP reactiv,PAX8 inh HTS,PGC1a acetyl inh,MLL AF4-AF9 inh,EWS-Fli inh,GSIS activator
COc1ccccc1N(C(=O)CCl)c1cn(C(C)=O)c2ccccc12,0,114*,·,5,28,·
O=C(C[C@@H]1C[C@@H]2c3cc(NC(=O)C4CCC4)ccc3O[C@@H]2[C@@H](CO)O1)NCc1cc(F)ccc1F,1,8,-11,0,10,-5
O=C(Nc1nnc(-c2ccccc2SCc2ccccc2F)s1)Nc1ccccc1F,·,·,-4,·,·,61*
CO[C@H]1CN(C)C(=O)c2cc(NC(=O)c3ccc(-c4ccccc4)cc3)ccc2OC[C@@H](C)NC[C@@H]1C,0,112*,0,7,2,·
COc1ccc(-c2ccc3c(c2)[C@H]2[C@H](CCN2C(=O)C2CC2)[C@@H](CO)N3C)cc1,0,3,5,?,3,-15
COc1ccc(C(=O)Nc2nc3ccccc3[nH]2)cc1,0,?,17,4,76*,-8
CNC(=O)C[C@H]1CC[C@H]2[C@@H](COc3ccc(NC(=O)c4ccccc4Cl)cc3C(=O)N2C)O1,·,-4,-5,-2,5,·
CC(=O)c1cccc(NC(=O)c2cnn3ccccc23)c1,0,-111,·,-10,-62,·
CC(=O)N1CC2(C1)[C@H](c1ccc(-c3ccc(C#N)cc3)cc1)[C@@H](CO)N2C(C)=O,0,·,6,-1,2,7
COc1ccc(CN(C)C[C@@H]2OCCCC[C@H](C)Oc3ccc(NS(=O)(=O)c4ccc(OC)cc4)cc3C(=O)N([C@@H](C)CO)C[C@@H]2C)cc1,0,-9,10,·,69*,-14
COc1cccc(C#Cc2ccc([C@@H]3[C@@H](CO)N(C(=O)c4ccccn4)[C@H]3C#N)cc2)c1,0,-2,-29,2,17,-6
CCOC(=O)Nc1ccc2c(c1)N(C(=O)CCN(CC)CC)c1ccccc1CC2,0,40,·,1,15,-1
Cc1ccc(C)c(S(=O)(=O)N2CCCCC2CCNC(=O)C(=O)NCc2ccncc2)c1 (centres undefined),0,69*,3,-12,16,11
C[C@@H]1CN([C@@H](C)CO)C(=O)c2cccc(NC(=O)c3ccc(-c4nccs4)cc3)c2O[C@@H]1CN(C)S(=O)(=O)c1cn(C)cn1,0,·,1,0,-8,7
c1ccc(-c2nnnn2-c2ccccc2)cc1,0,-12,·,-1,0,8
COc1ccc(CCn2c(C3CCCCC3)nc3c(c(=O)c4ccccc4n3C)c2=O)cc1OC,0,34,-61,2,5,·
CCCCc1[nH]c(=O)c(C#N)c2c1CCCC2,·,·,4,·,·,99*
COc1ccc(CNC(=O)C[C@H]2CC[C@@H](NC(=O)c3cccc(F)c3)[C@H](CO)O2)cc1,0,3,3,11,-1,-9
COc1ccccc1-n1c(-c2ccccc2)c[n+]2c1CCc1ccccc1-2,0,88*,-19,-4,26,-39
CN(C)C(=O)C[C@H]1C=C[C@H](NC(=O)C2CCOCC2)[C@H](CO)O1,0,·,-1,-8,2,4
O=C(Nc1ccccc1F)N[C@H]1CC[C@H](CCNC(=O)C2CCOCC2)O[C@H]1CO,0,-9,4,-2,-2,-4
C[C@H](CO)N1C[C@H](C)[C@H](CN(C)Cc2ccc(C(=O)Nc3ccccc3N)cc2)Oc2ccc(NS(=O)(=O)c3ccc(Cl)cc3)cc2C1=O,0,·,11,-3,44,-6
Cc1ccc(S(=O)(=O)NC2=C(N3CCN(c4ccccc4F)CC3)C(=O)c3ccccc3C2=O)cc1,0,-3,·,35*,-70,-21
CNC(=O)C1(C)Cc2c(-c3ccc4c(c3)OCO4)ccnc2O1 (centres undefined),0,0,3,0,-1,17
CCN1CCc2c(sc(NC(=O)c3ccc(S(=O)(=O)N(CC)c4ccccc4)cc3)c2C(N)=O)C1,73*,·,·,1,49,·
SMILES,XiGFP reactiv,PAX8 inh HTS,PGC1a acetyl inh,MLL AF4-AF9 inh,EWS-Fli inh,GSIS activator
COc1cc2c(cc1OC)-c1cc(Nc3ccc(N(C)C)cc3)nc(=O)n1CC2,0,-16,·,1,-1,79*
COc1cccc(/C=N/NC(=O)c2cc(-c3ccccn3)nc3ccccc23)c1O,0,68*,14,-3,9,-6
CCCCNC(=S)Nc1ccc2cn[nH]c2c1,0,11,-10,8,-9,10
CC(=O)Oc1ccc(C(=O)Cc2ccc3ccccc3n2)c(O)c1C,0,-95,·,-3,55*,7
O=C1C=CCCN1C(=O)/C=C/c1cccc(C(F)(F)F)c1,·,19,78*,0,62*,·
COc1ccccc1S(=O)(=O)N[C@H]1CC[C@@H](CC(=O)N2CCN(C)CC2)O[C@@H]1CO,0,2,-6,-1,1,11
C[C@H]1CCCCO[C@H](CN(C)C(=O)Nc2cccc3ccccc23)[C@@H](C)CN([C@@H](C)CO)C(=O)c2cc(NS(=O)(=O)c3ccccc3)ccc2O1,0,72*,-8,-3,27,-2
C/C=C/c1ccc2c(c1)O[C@@H](CN(C)C(=O)CC)[C@H](C)CN([C@@H](C)CO)S2(=O)=O,-1,·,-10,0,17,-7
C[C@@H]1CN([C@H](C)CO)C(=O)c2cc(NC(=O)Cn3cnnn3)ccc2O[C@H]1CN(C)S(=O)(=O)c1cccs1,-1,·,-8,-2,-7,7
CCCOc1ccc2[nH]c(C(=O)N/N=C/c3cc(OC)c(OC)c(OC)c3)cc2c1,0,91*,·,0,-7,1
